Results reported in publication PMC3985958 (ACS Chemical Biology, 2014).

Key:
[1] = test system: MOLM-13 cells; test: Apoptosis analysis Annexin-V/PI; settings: for viable cells: separated enantiomers, after 72 h
[2] = target: MDM2 (Homo sapiens, UniProt Q00987); assay type: binding; settings: SAR summary, unsubstituted indole
[3] = test system: PBMCs; test: Viability of freshly isolated PBMCs; assay type: cell-based, human; settings: 72 h, data not shown
[4] = test system: p53; test: Western blot analysis in MOLM-13 cells; assay type: cell-based, human; settings: 20 μM; 6, 12, 24 h
[5] = test system: MDM2; test: Western blot analysis in MOLM-13 cells; assay type: cell-based, human; settings: 20 μM; 6, 12, 24 h
[6] = test system: caspase 3 and 7; test: CaspaseGlo 3/7 assay in MOLM-13 cells; assay type: cell-based, human; settings: 20 μM, 24 h, relative to untreated control
[7] = test system: primary AML blasts; test: Apoptosis; assay type: cell-based, human; settings: 20 μM, 72 h
[8] = test system: MDM4; test: Western blot analysis in MOLM-13 cells; assay type: cell-based, human; settings: 20 μM; 6, 12, 24 h
Summary of the method: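 MOLM-13 cells (wt p53) grown in RPMI 1640 with 10% heat-inactivated FBS, harvested in log phase. Treated with 20 µM test compound or left untreated, then lysed at 6, 12 and 24 h (1 × 10^6 cells). Equal protein run on 12% SDS-PAGE and electroblotted to PVDF. Loading checked by Ponceau S and β-actin. HRP secondaries with chemiluminescent detection.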

Chain of MDM2 (Homo sapiens, UniProt Q00987) (Q00987 1-125): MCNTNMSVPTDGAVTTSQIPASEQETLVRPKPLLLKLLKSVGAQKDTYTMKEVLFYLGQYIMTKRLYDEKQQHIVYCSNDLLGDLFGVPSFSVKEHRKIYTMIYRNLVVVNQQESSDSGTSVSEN

Question: With `CCOC(=O)c1[nH]c2cc(Cl)ccc2c1C(C(=O)NC(C)(C)C)N(C=O)Cc1ccc(Cl)cc1` (single isomer, unassigned; (-)) [(−)-YH239-EE] as the molecule, how does the viable cells [1] read?
Answer: The viable cells was 51.5%.

Question: `CC(=O)N(CC(C)C)C(C(=O)NCc1ccccc1)c1c[nH]c2ccccc12` (stereo not shown) [5a] was tested. Which “activity (binding to MDM2) in words” value [2] did it give?
Answer: The value was “inactive”.

Question: `CC(=O)N(Cc1ccccc1)C(C(=O)NCc1ccccc1)c1c[nH]c2ccccc12` (stereo not shown) [5b] was tested. Which “activity (binding to MDM2) in words” value [2] did it give?
Answer: Its value is “inactive”.

Question: For `COc1ccc(C2=N[C@@H](c3ccc(Cl)cc3)[C@@H](c3ccc(Cl)cc3)N2C(=O)N2CCNC(=O)C2)c(OC(C)C)c1` [Nutlin-3, reference compound], which “toxic effect on PBMCs (viability)” value [3] is on record?
Answer: The value was “higher toxic effect on PBMCs than (+)-YH239-EE”.

Question: What about the “apoptotic effect in words” value ([1]; 20 μM, 72 h) of the same molecule?
Answer: The value was “high induction of apoptosis”.

Question: How did the “induction of p53” value [4] turn out when (+)-YH239-EE was run?
Answer: The value was “induction of p53 could be observed after 6 h”.

Question: And the “toxic effect on PBMCs (viability)” value [3]?
Answer: Its value is “less cytotoxic than Nutlin-3”.

Question: What about the MDM2 levels [5] of the same molecule?
Answer: The MDM2 levels was “MDM2 levels raised after 12 h”.

Question: What about the “activation of caspase 3 and 7” value [6] of the same molecule?
Answer: Its value is “significant higher activation of caspase 3 and 7 after 24 h than (−)-YH239-EE and Nutlin-3”.

Question: What about the viable cells [1] of the same molecule?
Answer: Its viable cells is 13.7%.

Question: And the “response of patient samples with lower blast (<45%) counts” value [7]?
Answer: Its value is “no response”.

Question: What about the “share of tested samples with increased induction of apoptosis” value ([7]; 8 primary patient samples) of the same molecule?
Answer: The value was 2/3.

Question: And the “level of MDM4” value [8]?
Answer: The value was “no effect”.
